B1: tRNA (parent)
chain: GUUCCGUUGGCGUAAUGGUAACGCGUCUCCCUCCUAAGGAGAAGACUGCGGGUUCGAGUCCCGUACGGAACG

Consider 167 variants from the RNAGym collection of RNA variant scans (doi:10.1126/science.aae0568).

Variants at the floor of the assay were thinned out.

The variants in this series derive from B1. Description: yeast fitness relative to wild type (ratio to wild type); higher = fitter; tRNA-Arg(CCU), competitive growth, 37 C, YPD. The method, boiled down:
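Start and end populations of a pooled competition were compared by 100-nucleotide paired-end sequencing of gene amplicons. The Saccharomyces cerevisiae strains carried tRNA-Arg(CCU) gene variants at the native genomic locus, synthesised with a 3% per-site mutation rate at 69 sites, and competed in YPD at 37°C for 24 hours in six parallel replicates. Darwinian fitness relative to wild type was based on the change in genotype frequencies. Genotypes required ≥ 100 starting reads, and estimates < 0.5 were set to 0.5.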
For the variant A20C C27U G67U, the yeast fitness stood at 0.674.

With A20G C22G C27G C30U C31G G51C G63A A65G, the yeast fitness was at most 0.5.

In the case of A20C C62A G68C, the yeast fitness was at most 0.5. In the case of A20C C27U C55U it was 0.76; in that of A20G C27U U28G G68A, at most 0.5; in that of A20G A65G, 0.986. Next, A20C C46G: 1.02; A20G A37G G44A A65U: at most 0.5. In the case of A20C C24U A42U U59C it was 0.619; in that of A20G U26C A65C, 0.704. As for A20G G68A, the yeast fitness was 0.917. On to A20G G51C G67A, for which the yeast fitness came out at 0.534. Consider A20C C29G G52A, for which the yeast fitness is at most 0.5. In the case of A20C C24G U64C, the yeast fitness is 0.56. Regarding A20C G52A G68A, the yeast fitness is at most 0.5. For A20G C24A C27U, the yeast fitness worked out at 0.609.

On to A20G C22A A37C A65G, for which the yeast fitness is at most 0.5. Next, A20C C30U C61A: at most 0.5; A20C C31A U59C: 0.599.

As for A20G A43G A65U, the yeast fitness worked out at 0.596.

Consider A20G C49U U53G A65G, for which the yeast fitness is at most 0.5.

As for A20C C27U G51C U64A C66U A69C, the yeast fitness was at most 0.5.

As for A20U A36G C55G, the yeast fitness was 0.579. Consider A20C C27G, for which the yeast fitness came to 0.633. Next, A20C C27U C34G A43C C61U C62G: at most 0.5; A20G G38A: 0.912; A20G G48A C49G: 0.635.

On to A20G C34G G41C G52A, for which the yeast fitness was at most 0.5. Take A20G A65G A70C: the yeast fitness was found to be 0.694. In the case of A20U A21U C33G U35G G50U G68A it was 0.637; in that of A20G A36U C49G, at most 0.5. Next, A20G A45C A70C: 0.789. In the case of A20G A37C G68A it was 0.515; in that of A20C G38A A57U, at most 0.5; in that of A20C C60G C62U, at most 0.5.

Regarding A20G C22U A37U G41C C46A, the yeast fitness was at most 0.5. In the case of A20G C31U A36C C61U A65C it was at most 0.5. As to A20G A21G C29G C46G G52A, the yeast fitness was at most 0.5. In the case of A20C G23A C55G C60A, the yeast fitness was 0.561.

On to A20C C55U G67A, for which the yeast fitness was 0.53. With A20G C31G C61U, the yeast fitness is 0.659.

Turning to A20G C34A, the yeast fitness was determined as 0.69. Next, A20G C27G U47G C62U A65U: at most 0.5. In the case of A20G C30U A45G it was 0.524; in that of A20C U59A A65C A70C, at most 0.5; in that of A20G C24U G68C, 0.573. Turning to A20G C29A C34G A42C C49G G68A, the yeast fitness was at most 0.5. Next, A20G U47C G58U A65U: at most 0.5. In the case of A20C C30G U53G C61G, the yeast fitness was determined as 0.621.

As for A20G A43G, the yeast fitness was 1.07. Take A20G A43C: the yeast fitness was determined as 1.09. Next, A20G C31U A69C: 0.833; A20G A42C: 1.05; A20G A42G: 0.969. In the case of A20C C22G U47G G51C G63A G68C it was at most 0.5; in that of A20G U35C G63A A70U, at most 0.5. As to A20C U35A A36G G44C G68U, the yeast fitness is at most 0.5. Next, A20G C31G C61G C66U A69U: 0.545; A20G C27A A40G C46G C62G: at most 0.5. For the variant A20C G23A C29U A36C A43C, the yeast fitness was at most 0.5. For the variant A20C G44C C61U, the yeast fitness turned out to be 0.56.

As to A20G U35C A70U, the yeast fitness amounted to 0.629. Consider A20G C29U G48C G52A, for which the yeast fitness was at most 0.5. Next, A20G C27G A36G: 0.504; A20C U28C C29A A36U A40U C49G G63C A70U: at most 0.5; A20C C27U A69U: 0.81. In the case of A20G A43C G56A A57U it was at most 0.5; in that of A20G C34A A57U, at most 0.5.

As to A20G U53C, the yeast fitness came out at 0.682. Consider A20C C24A G56A C62U A70C, for which the yeast fitness amounted to 0.588. In the case of A20G C46U, the yeast fitness came out at 0.942. On to A20U A21G C22A C49G, for which the yeast fitness was at most 0.5.

In the case of A20G C22G, the yeast fitness was determined as 0.952. Next, A20U A37G C66A A69U: at most 0.5; A20G G41A: 1.2; A20G G41C: 1.01. Turning to A20G C22G C27G C30U C31G G51C C61A A69C, the yeast fitness was at most 0.5. Next, A20G C22U G67U: 0.559; A20G C49A A65G: 0.619; A20G A40G G50C A65G C66U: at most 0.5. A20G G44A C62U: the yeast fitness was determined as 0.628.

On to A20G G56C A70U, for which the yeast fitness was 0.859. For A20G C46U G63A, the yeast fitness was found to be 0.82. Next, A20C G25C C33A C55A: at most 0.5; A20C C24G C29G A37G C66G: at most 0.5; A20C G63A: 0.843. Turning to A20C C34G C66U, the yeast fitness is at most 0.5. In the case of A20G A40C A42U A43C G50A it was at most 0.5. Next, A20C C24G C27A G51C C61U: 0.586; A20G C30A A69C: 0.752; A20G A36U C66A: 0.529. Next, A20C G56A: 0.866; A20C G56U: 0.765. A20U A36G A70U: the yeast fitness amounted to 0.626.

As to A20C C31U, the yeast fitness was determined as 1.03. Take A20C C31G: the yeast fitness came out at 0.744. In the case of A20G C24G C27U A40C it was 0.532; in that of A20C G58C, 1.03. In the case of A20C C29U it was 0.715.

As to A20C C29A, the yeast fitness came to 0.635. A20G C31G A70G: the yeast fitness came out at 0.715. In the case of A20G C29A A65C it was 0.544; in that of A20G G51C, 0.581.

Consider A20G A43U G48A, for which the yeast fitness worked out at 0.73. For A20G C24U G52A A57G C66U, the yeast fitness is at most 0.5.

On to A20G C24U C31A G68C, for which the yeast fitness was at most 0.5.

For the variant A20C C60A, the yeast fitness was determined as 0.587. Regarding A20G C27U C49U A57G, the yeast fitness is at most 0.5.

Regarding A20C C34G A43C G56A C61U A65G, the yeast fitness was at most 0.5. With A20G C33G G56A, the yeast fitness came out at 0.639. In the case of A20G C31U A42U C46U U59G A65U it was at most 0.5; in that of A20C G44A C60A G67A, at most 0.5; in that of A20U A21C, 0.651. Next, A20U A21G: 0.947; A20G U26C G39A G50A: at most 0.5. In the case of A20G C34G U47C it was at most 0.5; in that of A20C C24G A42G, 0.585. With A20G G44A U54C, the yeast fitness was 0.712. In the case of A20C U59C it was 0.749; in that of A20C C30G C46A U47G C49A G52A G58C U64G A65G, at most 0.5. In the case of A20G U32G it was 0.672; in that of A20G U32C, 0.949.

On to A20U A37C U53A, for which the yeast fitness turned out to be 0.682. In the case of A20C U35C G51C C60G A70U it was at most 0.5. On to A20G A36U G68C, for which the yeast fitness amounted to 0.535. In the case of A20C C30G C60G it was at most 0.5; in that of A20G C22A A42G, 0.557; in that of A20G A21G, 0.986. As to A20G G52C, the yeast fitness was determined as 0.613. In the case of A20G C31A G68A it was 0.575; in that of A20G A37C G39A A65U A70C, at most 0.5. Next, A20C C24U A57G C61U: 0.617; A20C C30A C55G: 0.557; A20C C30A C55A: 0.571. Regarding A20C G44A C46U A69C, the yeast fitness came out at 0.698. Regarding A20G C30A G48A U64C, the yeast fitness was at most 0.5. In the case of A20G A40G it was 0.888; in that of A20G C34G A37C C66U, at most 0.5; in that of A20G G67A, 0.95. Next, A20C C31G A36G: 0.764; A20G A43G U47G G67C: at most 0.5; A20C U26C C30U C61A: at most 0.5. Regarding A20G A40C A42U A43C G48A, the yeast fitness turned out to be 0.562. In the case of A20C C22U C66U it was 0.622. With A20C C46A C49G, the yeast fitness worked out at 0.548. In the case of A20G A43C A57U it was 0.538. In the case of A20G C24G C33A A36U it was at most 0.5; in that of A20G C22G C27G C30U C31G G51C C61G, at most 0.5; in that of A20C C30G A40G, at most 0.5. Consider A20G C66A, for which the yeast fitness was found to be 0.635. Turning to A20G G25A, the yeast fitness turned out to be 0.904. In the case of A20G G25C it was 0.985; in that of A20C C34G G67U A69G, at most 0.5.

Turning to A20G C31U A42U C46U A65C, the yeast fitness was at most 0.5. As for A20G C33U C61G G68C, the yeast fitness was at most 0.5. Consider A20C U53C, for which the yeast fitness came out at 0.717. Turning to A20C C27U A37C A42G, the yeast fitness came to 0.688. In the case of A20G A40G G44A C46G it was at most 0.5; in that of A20C C27U A37C A42G C66U, at most 0.5. In the case of A20G A57C C62U it was at most 0.5; in that of A20G U47C, 0.947; in that of A20G C22U U53A, at most 0.5. Next, A20C U26A C61A A65U: 0.555; A20U A36C C60A: at most 0.5.

Turning to A20G C34G C55G U59C C60U G67U, the yeast fitness is at most 0.5. With A20G A21G C22U, the yeast fitness was 0.564. A20G C30A C31U A45C C55G: the yeast fitness is at most 0.5.
